{"source": "ChEMBL document CHEMBL1156347", "about": "“Immunomodulatory constituents from an Ascomycete, Eupenicillium crustaceum, and revised absolute structure of macrophorin D” (J Nat Prod, 2001)", "key": {"[1]": {"assay": "Immunosuppressant activity in mouse T cells assessed as inhibition of concanavalin A-induced cell proliferation", "assay_type": "functional, cell-based", "outline": "(§1)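 Splenic lymphocytes from male BALB/c mice aged 7-11 weeks, stimulated with concanavalin A (T cells) or LPS (B cells). Proliferation read as formation of MTT-formazan from exogenous MTT in the lymphocytes. Seven concentrations tested, each point the mean of 3 experiments. IC50 read from the concentration-versus-proliferation curve.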"}, "[2]": {"assay": "Immunosuppressant activity in mouse B cells assessed as inhibition of LPS-induced cell proliferation", "assay_type": "functional, cell-based", "outline": "as §1"}, "T-cell": {"system": "T-cell", "assay": "Ratio of IC50 for mouse T cells proliferation to IC50 for mouse B cells proliferation", "assay_type": "functional"}}, "data": [{"smiles": "C=CC[C@@H]1/C=C(\\C)C[C@H](C)C[C@H](OC)[C@H]2O[C@@](O)(C(=O)C(=O)N3CCCC[C@H]3C(=O)O[C@H](/C(C)=C/[C@@H]3CC[C@@H](O)[C@H](OC)C3)[C@H](C)[C@@H](O)CC1=O)[C@H](C)C[C@@H]2OC", "note": "[TACROLIMUS ANHYDROUS]", "values": [{"measurement": "IC50", "setting": "[1]", "result": "1.5e-05", "unit": "µg/mL"}, {"measurement": "IC50", "setting": "[2]", "result": 0.0016, "unit": "µg/mL"}]}, {"smiles": "C=C1CC[C@H]2C(C)(C)CCC[C@]2(C)[C@H]1C[C@@]12O[C@@H]1C(=O)C(COC(=O)C[C@@](C)(O)CC(=O)O)=CC2=O", "values": [{"measurement": "IC50", "setting": "[1]", "result": 4.5, "unit": "µg/mL"}, {"measurement": "IC50", "setting": "[2]", "result": 2, "unit": "µg/mL"}, {"measurement": "Ratio IC50", "setting": "T-cell", "result": 2}]}, {"smiles": "Cn1cnc([N+](=O)[O-])c1Sc1ncnc2[nH]cnc12", "note": "[AZATHIOPRINE]", "values": [{"measurement": "IC50", "setting": "[1]", "result": 2.7, "unit": "µg/mL"}, {"measurement": "IC50", "setting": "[2]", "result": 2.7, "unit": "µg/mL"}]}, {"smiles": "C=C1CC[C@H]2C(C)(C)CCC[C@]2(C)[C@H]1C[C@@]12O[C@@H]1C(=O)C(CO)=CC2=O", "values": [{"measurement": "IC50", "setting": "[1]", "result": 0.5, "unit": "µg/mL"}, {"measurement": "IC50", "setting": "[2]", "result": 0.25, "unit": "µg/mL"}, {"measurement": "Ratio IC50", "setting": "T-cell", "result": 2}]}]}
